Data as given in ChEMBL document CHEMBL4689842, “EUbOPEN Chemogenomics Library wave 1” (2021).

System: U2OS
Experiment: Multiplex assay against U2OS
Format: toxicity, cell-based
Settings: human
Outline: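 On a CQ1 microscope at 37°C and 5% CO2, live cells were imaged after compound addition. They had been stained at seeding with Hoechst33342, BioTracker Green Microtubule Cytoskeleton Dye, MitoTracker Red and Annexin V Alexa Fluor 680. CellPathfinder machine-learning gating assigned cells to Hoechst high-intensity objects or normal cells, normal cells to healthy, pyknosed or fragmented nuclei, and pyknosed cells to mitotic or apoptotic. Tubulin, mitochondrial-mass and membrane-permeability phenotypes are per cents of healthy-nucleus cells.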

[1] = 12 h, 1 µM, compound concentration 1 uM, replicate 1
[2] = 12 h, 1 µM, compound concentration 1 uM, replicate 2
[3] = 12 h, 10 µM, compound concentration 10 uM, replicate 1
[4] = 12 h, 10 µM, compound concentration 10 uM, replicate 2
[5] = 24 h, 1 µM, compound concentration 1 uM, replicate 1
[6] = 24 h, 1 µM, compound concentration 1 uM, replicate 2
[7] = 24 h, 10 µM, compound concentration 10 uM, replicate 1
[8] = 24 h, 10 µM, compound concentration 10 uM, replicate 2

In the case of C=CC(=O)Nc1cccc(Sc2nc(Nc3ccc(N4CCN(C)CC4)cc3)ncc2Cl)c1, the “Population Apoptotic (%)” value [1] is reported as 99%, the “Population Fragmented Nuclei (%)” value [1] is reported as 5% and the “Population Healthy Nuclei (%)” value [1] is reported as 3%. For the same compound, the “Population Hoechst High Intensity Objects (%)” value [1] was 10%, the “Population Membrane Permeable-Phenotype (%)” value [1] was 100% and the “Population Mitochondria Different-Phenotype (%)” value [1] was 100%. The “Population Mitotic Cells (%)” value [1] was 0%, the “Population Normal (%)” value [1] was 89% and the “Population Pyknosed Nuclei (%)” value [1] was 91%. For the same compound, the “Population Tubulin-Different-Phenotype (%)” value [1] was 100%, the “Total Cell Count” value [1] was 197 and the “Population Apoptotic (%)” value [2] was 95%. The “Population Fragmented Nuclei (%)” value [2] was 16%, the “Population Healthy Nuclei (%)” value [2] was 11% and the “Population Hoechst High Intensity Objects (%)” value [2] was 14%. The “Population Mitotic Cells (%)” value [2] was 5%, the “Population Normal (%)” value [2] was 85% and the “Population Pyknosed Nuclei (%)” value [2] was 71%. The “Total Cell Count” value [2] was 119, the “Population Apoptotic (%)” value [3] was 28% and the “Population Fragmented Nuclei (%)” value [3] was 5%. For the same compound, the “Population Healthy Nuclei (%)” value [3] was 83%, the “Population Hoechst High Intensity Objects (%)” value [3] was 1% and the “Population Membrane Permeable-Phenotype (%)” value [3] was 32%. The “Population Mitochondria Different-Phenotype (%)” value [3] was 11%, the “Population Mitotic Cells (%)” value [3] was 71% and the “Population Normal (%)” value [3] was 98%. For the same compound, the “Population Pyknosed Nuclei (%)” value [3] was 10%, the “Population Tubulin-Different-Phenotype (%)” value [3] was 25% and the “Total Cell Count” value [3] was 175. For the same compound, the “Population Apoptotic (%)” value [4] was 44%, the “Population Fragmented Nuclei (%)” value [4] was 8% and the “Population Healthy Nuclei (%)” value [4] was 82%. For the same compound, the “Population Hoechst High Intensity Objects (%)” value [4] was 14%, the “Population Membrane Permeable-Phenotype (%)” value [4] was 25% and the “Population Mitochondria Different-Phenotype (%)” value [4] was 10%. The “Population Mitotic Cells (%)” value [4] was 55%, the “Population Normal (%)” value [4] was 85% and the “Population Pyknosed Nuclei (%)” value [4] was 8%. For the same compound, the “Population Tubulin-Different-Phenotype (%)” value [4] was 33%, the “Total Cell Count” value [4] was 115 and the “Population Apoptotic (%)” value [5] was 96%. The “Population Fragmented Nuclei (%)” value [5] was 10%, the “Population Hoechst High Intensity Objects (%)” value [5] was 7% and the “Population Mitochondria Different-Phenotype (%)” value [5] was 96%. The “Population Mitotic Cells (%)” value [5] was 3%, the “Population Normal (%)” value [5] was 92% and the “Population Pyknosed Nuclei (%)” value [5] was 50%. For the same compound, the “Total Cell Count” value [5] was 237, the “Population Apoptotic (%)” value [6] was 100% and the “Population Fragmented Nuclei (%)” value [6] was 21%. For the same compound, the “Population Healthy Nuclei (%)” value [6] was 38%, the “Population Hoechst High Intensity Objects (%)” value [6] was 15% and the “Population Membrane Permeable-Phenotype (%)” value [6] was 100%. The “Population Mitochondria Different-Phenotype (%)” value [6] was 100%, the “Population Mitotic Cells (%)” value [6] was 0% and the “Population Normal (%)” value [6] was 84%. For the same compound, the “Population Pyknosed Nuclei (%)” value [6] was 40%, the “Population Tubulin-Different-Phenotype (%)” value [6] was 100% and the “Total Cell Count” value [6] was 127. The “Population Apoptotic (%)” value [7] was 42%, the “Population Fragmented Nuclei (%)” value [7] was 6% and the “Population Healthy Nuclei (%)” value [7] was 82%. For the same compound, the “Population Hoechst High Intensity Objects (%)” value [7] was 1%, the “Population Membrane Permeable-Phenotype (%)” value [7] was 24% and the “Population Mitochondria Different-Phenotype (%)” value [7] was 13%. For the same compound, the “Population Mitotic Cells (%)” value [7] was 57%, the “Population Normal (%)” value [7] was 98% and the “Population Pyknosed Nuclei (%)” value [7] was 11%. For the same compound, the “Population Tubulin-Different-Phenotype (%)” value [7] was 18%, the “Total Cell Count” value [7] was 158 and the “Population Apoptotic (%)” value [8] was 72%. For the same compound, the “Population Fragmented Nuclei (%)” value [8] was 7%, the “Population Hoechst High Intensity Objects (%)” value [8] was 12% and the “Population Membrane Permeable-Phenotype (%)” value [8] was 23%. The “Population Mitochondria Different-Phenotype (%)” value [8] was 15%, the “Population Mitotic Cells (%)” value [8] was 27% and the “Population Normal (%)” value [8] was 87%. For the same compound, the “Population Pyknosed Nuclei (%)” value [8] was 9%, the “Population Tubulin-Different-Phenotype (%)” value [8] was 22% and the “Total Cell Count” value [8] was 103.
